Results on eleven molecules are retold here after ChEMBL document CHEMBL3244174, “Synthesis and biological activity of some new furan quaternary salts” (J Med Chem, 1977).

In assay [1] the test system is Trichophyton mentagrophytes. Description: Antifungal activity against Trichophyton mentagrophytes A-280 USPHS assessed as growth inhibition by agar dilution method. Format: functional. (In general: Agar dilution tests growth on a series of plates holding different concentrations.)
Assay [2] has as its system Pseudomonas aeruginosa. Description: Antibacterial activity against Pseudomonas aeruginosa ATCC 10145 assessed as growth inhibition after 24 hrs by dilution tube method. The settings on record: ATCC 10145, 24 h. Format: functional. A digest of the protocol: (§1)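 Broth tube dilution in Tryptone Soya Broth, duplicate tubes at each concentration. MIC (μg/ml) was the highest dilution preventing visible growth. Nitrofurantoin run under the same conditions.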

Assay [3] concerns Candida albicans. The experiment in a line: Antifungal activity against Candida albicans SKF 2270 assessed as growth inhibition by agar dilution method. Format: functional.
The subject of assay [4] is Microsporum canis. Description: Antifungal activity against Microsporum canis VM-200 USPHS assessed as growth inhibition by agar dilution method. Format: functional.
In assay [5] the test system is Cryptococcus neoformans. The experiment in a line: Antifungal activity against Cryptococcus neoformans 103 assessed as growth inhibition by agar dilution method. Format: functional.
Assay [6] deals with Nannizzia gypsea. The experiment in a line: Antifungal activity against Microsporum gypseum 153 CSTM assessed as growth inhibition by agar dilution method. It counts as functional.
The subject of assay [7] is Salmonella typhi. Description: Antibacterial activity against Salmonella typhi 115 assessed as growth inhibition after 24 hrs by dilution tube method. It counts as functional, Salmonella enterica subsp. enterica serovar Typhi. The settings on record: Salmonella enterica, 115, 24 h. A digest of the protocol: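 Dilution tube method in Tryptone Soya Broth; MIC (μg/ml) taken as highest dilution preventing visible growth; duplicates at every concentration; nitrofurantoin reference run under same conditions.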

Assay [8] concerns Histoplasma capsulatum. The experiment in a line: Antifungal activity against Histoplasma capsulatum RNSH Hi-70 1/2 assessed as growth inhibition by agar dilution method. It counts as functional.
The subject of assay [9] is Agrobacterium tumefaciens. The experiment in a line: Antibacterial activity against Agrobacterium tumefaciens NRRL B-36 assessed as growth inhibition after 24 hrs by dilution tube method. It counts as functional. The settings on record: NRRL B-36, 24 h. A digest of the protocol:
as §1

Assay [10] deals with Klebsiella pneumoniae. The experiment in a line: Antibacterial activity against Klebsiella pneumoniae ATCC 10031 assessed as growth inhibition after 24 hrs by dilution tube method. Format: functional. To be noted: ATCC 10031, 24 h. A digest of the protocol:
as §1

Assay [11] concerns Staphylococcus aureus. Description: Antibacterial activity against Staphylococcus aureus ATCC 6538 assessed as growth inhibition after 24 hrs by dilution tube method. It counts as functional. The settings on record: ATCC 6538, 24 h. A digest of the protocol: as §1
The test system of assay [12] is Enterococcus faecalis. The experiment in a line: Antibacterial activity against Streptococcus faecalis ATCC 10541 assessed as growth inhibition after 24 hrs by dilution tube method. It counts as functional. The settings on record: ATCC 10541, 24 h. A digest of the protocol:
as §1

The test system of assay [13] is Escherichia coli. The experiment in a line: Antibacterial activity against Escherichia coli 114 assessed as growth inhibition after 24 hrs by dilution tube method. Format: functional. The settings on record: Escherichia coli, 114, 24 h. A digest of the protocol:
as §1

Assay [14] concerns Trichophyton rubrum. Description: Antifungal activity against Trichophyton rubrum 252 CSTM assessed as growth inhibition by agar dilution method. It counts as functional.
For assay [15], the system named is Mycobacterium tuberculosis. The experiment in a line: Antibacterial activity against Mycobacterium tuberculosis H37Rv assessed as growth inhibition by serial dilution method. It counts as functional. A digest of the protocol: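 M. tuberculosis H37Rv maintained on Lowenstein–Jensen medium; tested in Youman's medium by serial dilution.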

What is called MIC is the lowest concentration found to suppress growth. Regarding `C[N+](C)(CCCOc1c(Br)cc(Br)cc1Br)Cc1ccc([N+](=O)[O-])o1.[Br-]`, the MIC in assay [1] was more than 200 µg/mL; in assay [2] it was 25 µg/mL; in assay [3], more than 200 µg/mL; in assay [4], more than 200 µg/mL; in assay [5], 200 µg/mL; in [6], more than 200 µg/mL. For the same molecule, the MIC in assay [7] was more than 200 µg/mL; in assay [8], 200 µg/mL; in assay [9], 100 µg/mL; in assay [10], 25 µg/mL; in assay [11], 50 µg/mL; in assay [12], 200 µg/mL. The MIC was more than 200 µg/mL in [13], more than 200 µg/mL in assay [14] and 50 µg/mL in assay [15].
As for `Cc1cc(OCCCCCCCCCCCC[N+](C)(C)Cc2ccc(Br)o2)c(C(C)C)cc1Cl.Cc1ccc(S(=O)(=O)[O-])cc1`, the MIC was more than 200 µg/mL in [1]; 50 µg/mL in assay [2]; more than 200 µg/mL in assay [3]; more than 200 µg/mL in assay [4]; more than 200 µg/mL in [5]; more than 200 µg/mL in assay [6]. Moreover, the MIC in [7] is more than 200 µg/mL; in assay [8], more than 200 µg/mL; in assay [9], more than 200 µg/mL; in assay [10] it was 200 µg/mL; in assay [11], 200 µg/mL; in [12] it was more than 200 µg/mL. In addition, the values for the MIC in assay [13], in [14] and in assay [15] were more than 200 µg/mL, more than 200 µg/mL and 200 µg/mL, respectively.
As to `C[N+](C)(CCCCCOc1c(Br)cc(Br)cc1Br)Cc1ccco1.[Br-]`, the MIC in assay [1] came to 100 µg/mL; in assay [2], 25 µg/mL; in assay [3], 100 µg/mL; in assay [4], 100 µg/mL; in assay [5] it was 25 µg/mL; in assay [6] it was 100 µg/mL. The MIC in assay [7] was more than 200 µg/mL; in [8], 50 µg/mL; in assay [9] it was 100 µg/mL; in assay [10], 25 µg/mL; in assay [11], 25 µg/mL; in assay [12], 50 µg/mL. Moreover, the MIC was more than 200 µg/mL in assay [13], more than 200 µg/mL in [14] and 25 µg/mL in assay [15].
On to `Cc1cc(OCCC[N+](C)(C)Cc2ccc(Br)o2)c(C(C)C)cc1Cl.[Br-]`, for which the MIC in [1] was more than 200 µg/mL; in assay [2], 4 µg/mL; in assay [3], more than 200 µg/mL; in [4], 100 µg/mL; in [5] it was 50 µg/mL; in assay [6], more than 200 µg/mL. Also, the MIC worked out at 100 µg/mL in [7]; 100 µg/mL in assay [8]; 25 µg/mL in [9]; 7.5 µg/mL in assay [10]; 10 µg/mL in assay [11]; 10 µg/mL in assay [12]. For the same molecule, the values for the MIC in [13], in assay [14] and in [15] were more than 200 µg/mL, 100 µg/mL and 10 µg/mL, respectively.
`Cc1cc(OCCCCCCC[N+](C)(C)Cc2ccc([N+](=O)[O-])o2)c(C(C)C)cc1Cl.[Br-]`: the MIC in [1] was more than 200 µg/mL; in [2], 2 µg/mL; in assay [3], more than 200 µg/mL; in [4] it was more than 200 µg/mL; in [5], 4 µg/mL; in assay [6], more than 200 µg/mL. The MIC is more than 200 µg/mL in [7]; more than 200 µg/mL in [8]; 7.5 µg/mL in assay [9]; 3 µg/mL in assay [10]; 4 µg/mL in assay [11]; 3 µg/mL in [12]. The MIC was more than 200 µg/mL in [13], more than 200 µg/mL in assay [14] and 5 µg/mL in assay [15].
As to `C[N+](C)(CCOc1ccc(Cl)cc1Cl)Cc1ccc([N+](=O)[O-])o1.[Br-]`, the MIC was more than 200 µg/mL in [1]; 100 µg/mL in assay [2]; more than 200 µg/mL in assay [3]; more than 200 µg/mL in [4]; more than 200 µg/mL in [5]; more than 200 µg/mL in [6]. The MIC is more than 200 µg/mL in assay [7]; more than 200 µg/mL in [8]; more than 200 µg/mL in [9]; 100 µg/mL in [10]; 200 µg/mL in [11]; more than 200 µg/mL in [12]. For the same molecule, the MIC in assay [13], in [14] and in assay [15] was more than 200 µg/mL each time.
In the case of `Cc1cc(OCCCC[N+](C)(C)Cc2ccco2)c(C(C)C)cc1Cl.[Br-]`, the MIC in [1] was more than 200 µg/mL; in [2], 7.5 µg/mL; in [3] it was 100 µg/mL; in assay [4] it was more than 200 µg/mL; in assay [5] it was 25 µg/mL; in assay [6], more than 200 µg/mL. Besides, the MIC in assay [7] is more than 200 µg/mL; in [8], more than 200 µg/mL; in assay [9], 25 µg/mL; in assay [10], 10 µg/mL; in assay [11], 25 µg/mL; in assay [12] it was 25 µg/mL. Further, the figures for the MIC in assay [13], in assay [14] and in assay [15] were more than 200 µg/mL, more than 200 µg/mL and 10 µg/mL, respectively.
Take `Cc1cc(OCCCCCCCC[N+](C)(C)Cc2ccc(Br)o2)c(C(C)C)cc1Cl.Cc1ccc(S(=O)(=O)[O-])cc1`: the MIC in assay [1] is 200 µg/mL; in assay [2] it was 25 µg/mL; in assay [3], more than 200 µg/mL; in assay [4] it was 100 µg/mL; in assay [5] it was 50 µg/mL; in [6], 200 µg/mL. In addition, the minimal inhibitory concentration (MIC) was more than 200 µg/mL in assay [7]; more than 200 µg/mL in [8]; 100 µg/mL in assay [9]; 100 µg/mL in assay [10]; 100 µg/mL in assay [11]; 100 µg/mL in [12]. The values for the MIC in [13], in [14] and in [15] were more than 200 µg/mL, 200 µg/mL and 25 µg/mL, respectively.
Turning to `C[N+](C)(CCCCCOc1c(Br)cc(Br)cc1Br)Cc1ccc([N+](=O)[O-])o1.[Br-]`, the MIC is more than 200 µg/mL in assay [1]; 7.5 µg/mL in assay [2]; more than 200 µg/mL in assay [3]; more than 200 µg/mL in assay [4]; 25 µg/mL in assay [5]; more than 200 µg/mL in assay [6]. Also, the MIC in assay [7] is more than 200 µg/mL; in assay [8], more than 200 µg/mL; in assay [9], 25 µg/mL; in [10], 5 µg/mL; in assay [11] it was 25 µg/mL; in [12], 25 µg/mL. Moreover, the MIC is more than 200 µg/mL in assay [13], more than 200 µg/mL in assay [14] and 7.5 µg/mL in assay [15].
In the case of `C[N+](C)(CCCCCCCOc1c(Br)cc(Br)cc1Br)Cc1ccc([N+](=O)[O-])o1.[Br-]`, the MIC in assay [1] was more than 200 µg/mL; in assay [2], 3 µg/mL; in assay [3], more than 200 µg/mL; in [4], more than 200 µg/mL; in [5], 5 µg/mL; in [6] it was more than 200 µg/mL. In addition, the MIC was more than 200 µg/mL in assay [7]; more than 200 µg/mL in assay [8]; 25 µg/mL in assay [9]; 5 µg/mL in assay [10]; 7.5 µg/mL in assay [11]; 7.5 µg/mL in assay [12]. For the same molecule, the MIC in assay [13] is more than 200 µg/mL; in assay [14], more than 200 µg/mL; in [15], 10 µg/mL.
Take `Cc1cc(OCCCCCC[N+](C)(C)Cc2ccc(Br)o2)c(C(C)C)cc1Cl.Cc1ccc(S(=O)(=O)[O-])cc1`: the MIC in [1] is 200 µg/mL; in assay [2], 10 µg/mL; in assay [3] it was more than 200 µg/mL; in [4], 100 µg/mL; in assay [5], 100 µg/mL; in assay [6] it was 200 µg/mL. For the same molecule, the MIC in [7] is more than 200 µg/mL; in [8], more than 200 µg/mL; in assay [9], 100 µg/mL; in assay [10], 25 µg/mL; in assay [11], 50 µg/mL; in [12] it was 50 µg/mL. Also, the MIC in assay [13] is more than 200 µg/mL; in assay [14], 200 µg/mL; in assay [15], 10 µg/mL.
